Compound activity deposited in PubChem BioAssay by The Scripps Research Institute Molecular Screening Center.
M4 antag = antagonists of human muscarinic M4 receptor (CHRM4). CHO-hM4 cells, ACh EC80, Fluo-8 calcium fluorescence. inhibition, % at 3 µM. 360,000 compounds, 0.73% hits. AID 624125;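 active = inhibition above its plate's cutoff, the mean inhibition of sample wells plus 3 SD, cut at about 27% in these data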;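 note: 0% = acetylcholine EC80 with DMSO and 100% = DMSO without agonist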
Target sequence (P08173 whole entry, looked up): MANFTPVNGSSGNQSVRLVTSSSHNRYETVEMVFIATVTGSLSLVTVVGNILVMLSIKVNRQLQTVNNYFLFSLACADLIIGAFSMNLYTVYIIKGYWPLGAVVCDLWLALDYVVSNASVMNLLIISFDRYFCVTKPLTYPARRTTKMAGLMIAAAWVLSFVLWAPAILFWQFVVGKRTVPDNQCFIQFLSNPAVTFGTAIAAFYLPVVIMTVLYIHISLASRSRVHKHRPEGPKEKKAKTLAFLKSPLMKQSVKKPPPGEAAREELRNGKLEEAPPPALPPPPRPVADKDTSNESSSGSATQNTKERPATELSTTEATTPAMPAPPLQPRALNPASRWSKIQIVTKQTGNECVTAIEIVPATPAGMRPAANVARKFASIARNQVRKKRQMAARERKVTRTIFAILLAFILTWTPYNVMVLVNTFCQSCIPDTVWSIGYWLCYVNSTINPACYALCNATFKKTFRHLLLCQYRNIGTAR
TAAR1 antagonist = human TAAR1 antagonism; CHO RD-HGA16 TAAR1, Fluo-8 calcium fluorescence, antagonist; 360,000 compounds, 1.5% hits; Q96RJ0; inhibition, % at 3 µM;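 active = inhibition above a per-plate cutoff, the mean inhibition of test compounds on that plate plus 3 SD, cut at about 49% in these data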;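 note: 0% = DMSO plus EC80 beta-PEA response and 100% = DMSO alone without agonist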
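System: CHO RD-HGA16 cells bearing hTAAR1. Reagent: EC80 β-phenethylamine stimulus. Schedule: seeding 17-24 h prior, 75-min 37 °C, 30-min RT dye loading. Signal: Fluo-8 intracellular calcium dye fluorescence, real-time kinetic reads. Read-out: % inhibition from peak post-agonist over basal fluorescence ratio. Benchmarks: vehicle wells and EC80 agonist wells. Replicates: n of 1.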
M4 PAM = CHRM4 positive allosteric modulation. activation, % at 3 µM. CHO-K1 hM4/Gqi5, Fluo-8 calcium fluorescence, ACh EC20; 0% = ACh EC20, 100% = maximal ACh. P08173. AID 624126. 360,000 compounds, 0.4% hits;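 active = activation above its plate's cutoff, the mean activation of sample wells plus 3 SD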
M4 ag = agonists of human muscarinic M4 receptor (CHRM4); CHO-K1 hM4/Gqi5, Fluo-8 calcium fluorescence; vehicle 0%, full acetylcholine response 100%; 360,000 compounds, 0.14% hits; activation, % at 3 µM;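 active = activation above the run mean over all test wells plus 3 SD, cut at about 32% in these data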;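 note: peak over basal fluorescence ratio per well then scaled between controls; 0% = DMSO wells and 100% = acetylcholine at EC100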
TAAR1 agonist = human TAAR1 agonism; CHO RD-HGA16 TAAR1, Fluo-8 calcium fluorescence; vehicle wells 0%, saturating PEA agonist 100%; activation, % at 3 µM; AID 624467; 360,000 compounds, 0.99% hits;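 active = activation above the mean activation of all test compounds in the run plus 3 SD, cut at about 38% in these data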
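Assay system: CHO-derived RD-HGA16 cells with stable Gα16 and human TAAR1; timing: 17-24 h seeding, 75 min 37 °C dye, 30 min RT; read-out: % activation from peak over basal fluorescence ratio, DMSO-to-PEA scaled; measured by: kinetic Fluo-8 calcium fluorescence; benchmarks: low control DMSO, high control PEA (EC100); doses: 3 µM single concentration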
An asterisk follows results filed as active. The list is not random: actives were taken first. Their share in the collection is about 3%.

What do the screens show for `COc1cccc(C2Nc3ccccc3C(=O)N2c2ccc(F)cc2)c1O` (configuration not stated)?
M4 antag: -6; TAAR1 antagonist: -10; M4 PAM: -1; M4 ag: 1; TAAR1 agonist: 2

Results for COc1ccc(NC(=O)Nc2nc(C(N)Cc3ccc(C(F)(F)F)cc3)cs2)cc1 (configuration not stated) ?
M4 antag: 20; TAAR1 antagonist: 50*; M4 PAM: 10; M4 ag: 15; TAAR1 agonist: 40*

How did CN1CCC(OC(=O)c2ccc(Br)cc2)CC1 do in these assays?
M4 antag: -6; TAAR1 antagonist: -2; M4 PAM: 5; M4 ag: 2; TAAR1 agonist: 15

How did CCCCCCCCNc1ncnc2ccccc12 do in these assays?
M4 antag: 27*; M4 PAM: -19; M4 ag: 9

Results for COc1ccc(F)cc1-c1cc(NC=O)c2ncc(-c3cc(OC)c(OC)c(OC)c3)n2c1 ?
M4 antag: 3; TAAR1 antagonist: 77*; M4 PAM: -8; M4 ag: 27; TAAR1 agonist: 48*

How did OC[C@@H]1CN(Cc2ccc(-c3ccccc3)cc2)C[C@H](n2cnc3c(NC4CCC4)ncnc32)O1 do in these assays?
M4 antag: 28*; TAAR1 antagonist: 36; M4 PAM: -10; M4 ag: 17; TAAR1 agonist: 8

How did Cc1ccccc1CN1C(=O)CSCC1(C)C(=O)NC(C)C (configuration not stated) do in these assays?
M4 antag: 0; TAAR1 antagonist: -5; M4 PAM: -3; M4 ag: 1; TAAR1 agonist: 1

How did CC(C)[C@@H]1CC[C@@H](C)C[C@H]1OC(=O)C[n+]1cc(-c2ccc(Cl)cc2)n2c1CCCCC2 do in these assays?
M4 antag: 42*; TAAR1 antagonist: -24; M4 PAM: -51; M4 ag: 1; TAAR1 agonist: 8

How did Brc1cnc(N2CCCC2)nc1N1CCOCC1 do in these assays?
M4 antag: 27*; TAAR1 antagonist: 4; M4 PAM: 11; M4 ag: 0; TAAR1 agonist: 2

What do the screens show for `CCCC(=O)N1CCC1(C)C(=O)NS(=O)(=O)c1cccs1` (configuration not stated)?
M4 antag: -13; TAAR1 antagonist: -10; M4 PAM: 9; M4 ag: 3; TAAR1 agonist: 3

How did COCc1cccc(-c2csc(C(C)(O)c3cccc(OC)c3)n2)c1 (configuration not stated) do in these assays?
M4 antag: -10; TAAR1 antagonist: 10; M4 PAM: -5; M4 ag: 11; TAAR1 agonist: 0

What do the screens show for `CC(=O)Nc1ccc(NC(=O)COC(=O)/C=C/c2ccc3c(c2)OCO3)cc1`?
M4 antag: -7; TAAR1 antagonist: 21; M4 PAM: 11; M4 ag: 3; TAAR1 agonist: 12

Results for CCC(C(=O)Nc1ccc(C(=O)Nc2ccccc2C(=O)O)cc1)c1ccccc1 (configuration not stated) ?
M4 antag: -3; TAAR1 antagonist: -51; M4 PAM: 17*; M4 ag: -2; TAAR1 agonist: -1

Results for Cc1ccc([N+](=O)[O-])c(OCCCN2CCC(Cc3ccccc3)CC2)c1 ?
M4 antag: 15; TAAR1 antagonist: -2; M4 PAM: -18; M4 ag: 39*; TAAR1 agonist: 29

Results for COc1ccc(C(CNC(=O)c2ccc(NS(=O)(=O)c3ccc(F)c(C)c3)cc2)N2CCCC2)cc1 (configuration not stated) ?
M4 antag: 28*; TAAR1 antagonist: 3; M4 PAM: -13; M4 ag: 2; TAAR1 agonist: 15

What do the screens show for `CN1CCCCC(NC(=O)c2ccc(C#N)cc2)C1=O` (configuration not stated)?
TAAR1 antagonist: 4; TAAR1 agonist: 0

Results for COc1cc2[nH]c(=O)n(CCC(=O)N3CCc4ccccc4C3)c(=O)c2cc1OC ?
M4 antag: -2; TAAR1 antagonist: 8; M4 PAM: 6; M4 ag: 1; TAAR1 agonist: 1

Results for CC(=O)c1ccc(NC(=O)c2cccc(NC(=O)c3ccccc3)c2)cc1 ?
M4 antag: 1; TAAR1 antagonist: 50*; M4 PAM: -7; M4 ag: 6; TAAR1 agonist: 12

How did COc1ccc(N/C(N)=N/c2nc(C)cc(C)n2)cc1 do in these assays?
M4 antag: 14; TAAR1 antagonist: 55*; M4 PAM: -10; M4 ag: 7; TAAR1 agonist: 19

How did Cc1ccc2nc(-c3ccccc3)c(Cc3ccccc3C(F)(F)F)n2c1 do in these assays?
M4 antag: -2; TAAR1 antagonist: -9; M4 PAM: 3; M4 ag: -2; TAAR1 agonist: 0

What do the screens show for `O=C(NCC1CCN(Cc2cccc(Cl)c2)CC1)C1CCCN(c2ncnc3c2nc2n3CCCCC2)C1` (configuration not stated)?
M4 antag: 36*; TAAR1 antagonist: -5; M4 PAM: -12; M4 ag: 8; TAAR1 agonist: 4

Results for c1cc(-c2ccc(N3CCOCC3)cc2)n2ccnc2c1 ?
M4 antag: -14; TAAR1 antagonist: -9; M4 PAM: 3; M4 ag: 2; TAAR1 agonist: 3

What do the screens show for `C[C@H](CO)N1C[C@H](C)[C@@H](CN(C)C(=O)c2ccncc2)OCc2cnnn2CCCC1=O`?
M4 antag: 5; TAAR1 antagonist: -6; M4 PAM: 2; M4 ag: 0; TAAR1 agonist: 3

What do the screens show for `Cc1nc(N2CCN(c3ccccn3)CC2)c2c(C)c(C(=O)Nc3c(C)cc(Br)cc3C)sc2n1`?
M4 antag: -16; TAAR1 antagonist: -10; M4 PAM: -5; M4 ag: 0; TAAR1 agonist: 1

Results for CCCCCCCCCCCCOC(=O)C[N+](C)(C)C ?
TAAR1 antagonist: 49*; TAAR1 agonist: 38*

Results for Clc1ccc(-c2ccc(CNCc3ccccn3)o2)cc1 ?
M4 antag: 1; TAAR1 antagonist: 3; M4 PAM: -2; M4 ag: 2; TAAR1 agonist: 1

How did COc1cc(CCc2ccccc2)c(C(=O)O)c(O)c1C/C=C(/C)CCC=C(C)C do in these assays?
M4 antag: -15; TAAR1 antagonist: 53*; M4 PAM: -1; M4 ag: -1; TAAR1 agonist: -1

How did c1ccc(C2(CN3CCNC[C@@H]3CC3CCCCC3)CC2)cc1 do in these assays?
M4 antag: -3; TAAR1 antagonist: 14; M4 PAM: 4; M4 ag: 2; TAAR1 agonist: 13

Results for CCC(=O)N1CCCC(C)(C(=O)Nc2nccc3ccccc23)C1 (configuration not stated) ?
M4 antag: -6; TAAR1 antagonist: -23; M4 PAM: 4; M4 ag: 1; TAAR1 agonist: 3
